# Measured values: ChEMBL document CHEMBL4622964, “Designing Dihydrofolate Reductase Inhibitors as X-ray Radiosensitizers to Reverse Radioresistance of Cervical Cancer” (ACS Med Chem Lett, 2020)
# The source made the active and inactive calls. The calls are words filed in the database; no cut-off is given here.
# Key:
# [1] = Drug localization in lysosome of human HeLa cells at 20 uM after 4 hrs by LysoTracker/DAPI staining based fluorescence microscopic analysis; format: ADME, subcellular
# Summary of the method: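 HeLa cells pretreated with 20 μM compound; LysoTracker added 2 h and DAPI 30 min before each time point; compound green fluorescence (emission about 510 nm) overlaid with lysosome (red) and nucleus under fluorescence microscope.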
# [2] = Toxicity in BALB/c mouse xenografted with human HeLa cells assessed as lung damage at 4 mg/kg, iv administered for every 3 days for 21 days and measured after 24 hrs post last dose by H and E staining based light microscopic analysis; format: organism-based; details: in vivo
# Summary of the method: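 HeLa-tumor-bearing nude mice dosed at 4 mg/kg iv every 3 days for 21 days, alone or with X-rays; euthanized 24 h after last injection; heart, liver, lungs, kidneys and spleen sectioned and stained with H&E.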
# HeLa [3] = test: Induction of cell cycle arrest in human HeLa cells assessed as accumulation at G2/M phase at 1 uM after 48 hrs in presence of 4 Gy X-ray radiation by propidium iodide staining based flow cytometric analysis (reference value: 40.4%); format: functional
# HeLa [4] = test: Induction of cell cycle arrest in human HeLa cells assessed as accumulation at G1 phase at 1 uM after 48 hrs by propidium iodide staining based flow cytometric analysis (reference value: 40.7%); format: functional
# Dihydrofolate reductase = target: T1, Dihydrofolate reductase (Homo sapiens, UniProt P00374); test: Inhibition of recombinant human DHFR using dihydrofolate as substrate in presence of NADPH
# T1 sequence (P00374 whole entry): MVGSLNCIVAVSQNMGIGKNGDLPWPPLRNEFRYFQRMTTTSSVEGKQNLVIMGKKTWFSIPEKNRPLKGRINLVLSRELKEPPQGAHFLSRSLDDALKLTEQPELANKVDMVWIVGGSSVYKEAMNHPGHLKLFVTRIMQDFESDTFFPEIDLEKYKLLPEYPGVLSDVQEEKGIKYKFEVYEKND
# HeLa [5] = test: Induction of ROS generation in human HeLa cells in presence of 4 Gy X-ray irradiation by DHE fluorescent dye based microplate reader analysis (reference value: 150%); format: functional
# [6] = Cytotoxicity against human Ect1 cells assessed as reduction in cell viability by MTT assay; format: cell-based
# Summary of the method: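 MTT viability assay in Ect1/E6E7 normal ectocervical epithelial cells, with the test agent alone (0 Gy) or combined with 4 Gy X-rays. IC50 values are in μM.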
# HeLa [7] = test: Antitumor activity against human HeLa cells xenografted in BALB/c mouse assessed as reduction in tumor growth at 4 mg/kg, iv administered for every 3 days for 21 days in presence of 4 Gy X-ray irradiation relative to control; format: functional; design: scale not given: the % may be the effect or the level left
# Summary of the method: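 HeLa tumour-bearing nude mice were dosed at 4 mg/kg by tail-vein injection every 3 days over a 21-day period, with or without X-ray irradiation. Tumours were photographed and sectioned for H&E staining. Body weight was recorded over the 21 days.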
# [8] = Toxicity in BALB/c mouse xenografted with human HeLa cells assessed as liver damage by measuring effect on ALT level at 4 mg/kg, iv administered every 3 days for 21 days; format: organism-based; details: in vivo
# Summary of the method: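 HeLa xenograft nude mice dosed at 4 mg/kg iv every 3 days over 21 days, alone or with X-rays; blood collected 24 h after last injection for serum biochemistry: ALT, AST (liver), BUN and uric acid (kidney).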
# HeLa [9] = test: Antitumor activity against human HeLa cells xenografted in BALB/c mouse at 4 mg/kg, iv administered for every 3 days for 21 days; format: functional, organism-based
# Summary of the method: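 Nude mice bearing HeLa tumors; compound by tail-vein injection every 3 days over 21 days at 4 mg/kg, alone or combined with X-rays.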
# [10] = Toxicity in BALB/c mouse xenografted with human HeLa cells assessed as body weight loss at 4 mg/kg, iv administered for every 3 days and measured after 21 days in presence of 4 Gy X-ray irradiation; format: organism-based; details: in vivo, 504 h
# Summary of the method: (§1)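 HeLa-tumor-bearing nude mice given compound at 4 mg/kg by tail-vein injection every 3 days, alone or with X-rays; body weight recorded across 21 days.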
# [11] = Ratio of IC50 for cytotoxicity against human Ect1 cells assessed as reduction in cell viability by MTT assay to cytotoxicity against human Ect1 cells assessed as reduction in cell viability in presence of 4 Gy irradiation by MTT assay; format: cell-based; details: read-out: Ratio IC50
# Summary of the method: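 MTT viability assay on Ect1/E6E7 normal ectocervical cells and HeLa cells, with 0 or 4 Gy X-rays. SER = IC50(0 Gy)/IC50(4 Gy) in the same line; safe index SI4 = IC50 Ect1/E6E7 + 4 Gy divided by IC50 HeLa + 4 Gy.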
# HeLa [12] = test: Induction of ROS generation in human HeLa cells by DHE fluorescent dye based microplate reader analysis relative to control; format: functional
# Summary of the method: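 Intracellular ROS in HeLa cells were measured with the dihydroethidium probe, whose superoxide-oxidised product fluoresces red. Cells were treated with or without 4 Gy X-rays, then incubated with DHE. Fluorescence was read on a microplate reader and expressed as % of untreated cells.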
# [13] = Toxicity in BALB/c mouse xenografted with human HeLa cells assessed as body weight loss at 4 mg/kg, iv administered for every 3 days and measured after 21 days; format: organism-based; details: in vivo, 504 h; summary of the method: as §1
smiles,measurement,setting,value
Nc1nc(N)c2nc3c(nc2n1)-c1cccc2cccc-3c12,Drug uptake,[1],Active
same,Activity,[2],Non-Toxic
same,Activity,HeLa [3],36.2%
same,Activity,HeLa [4],38.7%
same,IC50,Dihydrofolate reductase,810 nM
same,Activity,HeLa [5],205%
same,IC50,[6],6.9 µM
same,Activity,HeLa [7],32%
same,Activity,[8],Non-Toxic
same,Activity,HeLa [9],Active
same,Activity,[10],Non-Toxic
same,selectivity ratio,[11],2.2
same,Activity,HeLa [12],132%
same,Activity,[13],Non-Toxic
